# Measured values taken from ChEMBL document CHEMBL1132984 (J Med Chem, 2000).
# Species: Rattus norvegicus
# Experiment: In vitro inhibitory concentration that relaxes KCL induced contraction in rat detrusor strips by 50%; contracted
# Type: functional
# Conditions: not given; call rule not given here
# Outline: (§1)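 Female Sprague-Dawley rat (250-350 g) detrusor strips, 4-5 mm by 10 mm, pretensioned 0.25-0.5 g in a tissue bath and contracted with an additional 15 mM KCl. Compounds added as cumulative concentrations to steady state. Contractility measured as 5 min area under the contraction curve per concentration; IC50 is the concentration relaxing KCl-induced contraction by 50%. Glyburide added at end.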
row,IC50,SMILES
1,contracted,N#Cc1ccc(Nc2c(NC3CCCCCC3)c(=O)c2=O)cc1
2,contracted,CC(/N=c1\c(O)c(O)\c1=N/c1ccccn1)C(C)(C)C (stereo not given)
3,contracted,COc1ccc(C(C)/N=c2\c(O)c(O)\c2=N/c2ccc(C#N)cc2)cc1 (stereo not given)

# Tested on: Rattus norvegicus
# Experiment: compound was evaluated in vivo for maximum % change in MAP in normotensive rat model after oral administration of a dose of 30 mg/kg
# Type: functional
# Conditions: not given
# Outline: (§2)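 Normotensive rats given test compound orally in a separate group from the efficacy animals. Mean arterial pressure and heart rate recorded after dosing, with maximum % change in MAP from initial values reported. ED20 is the oral dose causing a 20% drop in MAP.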
row,SMILES,Change [%]
1,CC(/N=c1\c(O)c(O)\c1=N/c1ccc(C#N)cc1)C(C)(C)C (stereo not given),8

# Species: Rattus norvegicus
# Experiment: In vitro inhibitory concentration that relaxes KCL induced contraction in rat detrusor strips by 50%; NE=no effect
# Type: functional
# Conditions: not given
# Outline: as §1
row,IC50,SMILES
1,Not Active,CC(/N=c1\c(O)c(O)\c1=N/c1ccc(C#N)cc1)c1ccc(F)cc1 (stereo not given)
2,Not Active,CC(/N=c1\c(O)c(O)\c1=N/c1ccc(C#N)cc1)c1ccc([N+](=O)[O-])cc1 (stereo not given)
3,Not Active,C[C@@H](/N=c1\c(O)c(O)\c1=N/c1ccc(C#N)c(O)c1)C(C)(C)C

# Tested on: Rattus norvegicus
# Experiment: Compound was evaluated in vivo for the % change in the frequency of spontaneous bladder contractions in the rat after oral administration of a dose of 10 mg/kg
# Type: functional
# Conditions: not given
row,SMILES,Change [%]
1,CC(/N=C(\NC#N)Nc1ccc(C#N)cc1)C(C)(C)C (stereo not given),-27
2,CC(/N=c1\c(O)c(O)\c1=N/c1ccc(C#N)cc1)C(C)(C)C (stereo not given),-83

# Tested on: Rattus norvegicus
# Experiment: Effective dose in vivo for reduction in MAP in normotensive rat model after oral administration
# Type: functional
# Conditions: not given
# Outline: as §2
row,SMILES,ED20 [mg/kg]
1,CCc1cc(C#N)ccc1Nc1c(N[C@H](C)C(C)(C)C)c(=O)c1=O,2.3
2,CC1(C)Oc2ccc(OC(F)(F)F)cc2[C@@H](N2Cc3ccccc3C2=O)[C@@H]1O,0.2
3,C[C@](O)(C(=O)Nc1ccc(C(=O)c2ccccc2)cc1)C(F)(F)F [ZD-6169],6.96

# Tested on: Rattus norvegicus
# Experiment: compound was evaluated in vivo for maximum % change in MAP in normotensive rat model after oral administration of a dose of 10 mg/kg
# Type: functional
# Conditions: not given
# Outline: as §2
row,SMILES,Change [%]
1,CC(/N=C(\NC#N)Nc1ccc(C#N)cc1)C(C)(C)C (stereo not given),-19

# Species: Rattus norvegicus
# Experiment: In vitro inhibitory concentration that relaxes KCL induced contraction in rat detrusor strips by 50%
# Type: functional
# Conditions: not given
# Outline: as §1
row,IC50 [µM],SMILES
1,0.37,C[C@@H](/N=c1\c(O)c(O)\c1=N/c1ccc(C#N)cc1)C(C)(C)C (stereo in doubt; 42)
2,24.3,C[C@@H](/N=c1\c(O)c(O)\c1=N/c1ccc(C#N)cc1)C(C)(C)C (stereo in doubt; 43)
3,3.35,N#Cc1ccc(Nc2c(NC3CC4CCC3C4)c(=O)c2=O)cc1 (stereo in doubt; 57)
4,> 30,N#Cc1ccc(Nc2c(NC3CC4CCC3C4)c(=O)c2=O)cc1 (stereo in doubt; 58)

# Same assay, conditions: Rattus norvegicus
row,IC50 [µM],SMILES
1,8.1,CC(/N=c1\c(O)c(O)\c1=N/c1cccc2cccnc12)C(C)(C)C (stereo not given)
2,1.36,CC(/N=c1\c(O)c(O)\c1=N/c1ccncc1)C(C)(C)C (stereo not given)
3,1.9,CC(C)C(C)/N=c1\c(O)c(O)\c1=N/c1ccc(C#N)cc1 (stereo not given)
4,> 30,CC(/N=c1\c(O)c(O)\c1=N/c1ccccc1C#N)C(C)(C)C (stereo not given)
5,> 30,CC(/N=c1\c(O)c(O)\c1=N/c1ccc(S(C)(=O)=O)cc1)C(C)(C)C (stereo not given)
6,> 30,CSc1ccc(Nc2c(NC(C)C(C)(C)C)c(=O)c2=O)cc1 (stereo not given)
7,> 30,CC(C)(/N=c1\c(O)c(O)\c1=N/c1ccc(C#N)cc1)c1ccccc1
8,> 30,CC(/N=c1\c(O)c(O)\c1=N/c1ccc(-n2ccnc2)cc1)C(C)(C)C (stereo not given)
9,> 30,CCC(C)(C)/N=c1\c(O)c(O)\c1=N/c1ccc(C#N)cc1
10,0.34,CC(/N=c1\c(O)c(O)\c1=N/c1ccc(CC#N)cc1)C(C)(C)C (stereo not given)
11,5.4,CC(/N=c1\c(O)c(O)\c1=N/c1ccccc1)C(C)(C)C (stereo not given)
12,0.041,C[C@@H](/N=c1\c(O)c(O)\c1=N/c1ccc(C#N)cc1Cl)C(C)(C)C
13,2.4,COc1ccc(Nc2c(NC(C)C(C)(C)C)c(=O)c2=O)cc1 (stereo not given)
14,0.63,Cc1cc(/N=c2\c(O)c(O)\c2=N/[C@H](C)C(C)(C)C)ccc1C#N
15,> 30,CC(/N=c1\c(O)c(O)\c1=N/c1ccc(C#N)cc1)c1ccc(OC(F)(F)F)cc1 (stereo not given)
16,4.6,C[C@@H](/N=c1\c(O)c(O)\c1=N/c1ccc2c[nH]nc2c1)C(C)(C)C
17,> 30,CC(C)(C)/N=c1\c(O)c(O)\c1=N/c1ccc2ncccc2c1
18,> 30,N#Cc1ccc(Nc2c(NC3CCCCC3)c(=O)c2=O)cc1
19,> 30,CC(/N=c1\c(O)c(O)\c1=N/c1cnc2ccccc2c1)C(C)(C)C (stereo not given)
20,> 30,CC(/N=c1\c(O)c(O)\c1=N/c1ccc(S(N)(=O)=O)cc1)C(C)(C)C (stereo not given)
21,2.1,CCC(C)/N=c1\c(O)c(O)\c1=N/c1ccc(C#N)cc1 (stereo not given)
22,> 30,COC(=O)c1ccc(Nc2c(NC(C)C(C)(C)C)c(=O)c2=O)cc1 (stereo not given)
23,1.77,CC(C)(C)/N=c1\c(O)c(O)\c1=N/c1cccnc1Cl
24,1.9,C[C@@H](/N=c1\c(O)c(O)\c1=N/c1cccnc1)C(C)(C)C

row,IC50 [µM],SMILES
1,1.68,C[C@@H](/N=c1\c(O)c(O)\c1=N/c1ccncc1)C(C)(C)C
2,2.8,CC(C)(C)/N=c1\c(O)c(O)\c1=N/c1cccnc1
3,13.7,CC(C)/N=c1\c(O)c(O)\c1=N/c1ccc(C#N)cc1
4,> 30,CC(/N=c1\c(O)c(O)\c1=N/c1ccc(C(F)(F)F)cc1)C(C)(C)C (stereo not given)
5,0.74,C[C@@H](/N=c1\c(O)c(O)\c1=N/c1ccc2[nH]ncc2c1)C(C)(C)C
6,> 30,CC(C)(C)/N=c1\c(O)c(O)\c1=N/c1cnc2ccccc2c1
7,> 30,COc1cc(/N=c2\c(O)c(O)\c2=N/C(C)C(C)(C)C)c2ncccc2c1 (stereo not given)
8,4,N#Cc1ccc(Nc2c(NC(c3ccccc3)C(F)(F)F)c(=O)c2=O)cc1 (stereo not given)
9,0.19,CC(/N=C(\NC#N)Nc1ccc(C#N)cc1)C(C)(C)C (stereo not given)
10,> 30,N#Cc1ccc(Nc2c(NCc3ccccc3)c(=O)c2=O)cc1
11,1.84,CC(C)(C)/N=c1\c(O)c(O)\c1=N/c1cccc2cnccc12
12,14.3,N#Cc1ccc(/N=c2\c(O)c(O)\c2=N/C(CO)c2ccccc2)cc1 (stereo not given)
13,> 30,CC(/N=c1\c(O)c(O)\c1=N/c1ccc(-c2ccccc2)cc1)C(C)(C)C (stereo not given)
14,17.6,CCc1cc(Nc2c(N[C@H](C)C(C)(C)C)c(=O)c2=O)ccc1C#N
15,6.05,C[C@@H](/N=c1\c(O)c(O)\c1=N/c1ccc(C#N)cc1O)C(C)(C)C
16,21.2,CC(=O)c1ccc(/N=c2\c(O)c(O)\c2=N/C(C)C(C)(C)C)cc1 (stereo not given)
17,0.52,CC(/N=c1\c(O)c(O)\c1=N/c1ccc(C#N)cc1)C(C)(C)C (stereo not given)
18,> 30,CCCCCCC/N=c1\c(O)c(O)\c1=N/c1ccc(C#N)cc1
19,> 30,Nc1c(Nc2cccnc2)c(=O)c1=O
20,4.3,C[C@@H](/N=c1\c(O)c(O)\c1=N/c1ccc(C#N)c(Cl)c1)C(C)(C)C
21,> 30,CC(/N=c1\c(O)c(O)\c1=N/c1ccc(OC(F)(F)F)cc1)C(C)(C)C (stereo not given)
22,23.1,CCCc1cc(C#N)ccc1/N=c1\c(O)c(O)\c1=N/[C@H](C)C(C)(C)C
23,1.95,CC(/N=c1\c(O)c(O)\c1=N/c1cccnc1)C(C)(C)C (stereo not given)
24,0.09,CCc1cc(C#N)ccc1Nc1c(N[C@H](C)C(C)(C)C)c(=O)c1=O

row,IC50 [µM],SMILES
1,22.5,CC[C@@H](/N=c1\c(O)c(O)\c1=N/c1ccc(C#N)cc1)c1ccccc1
2,2.6,C[C@@H](/N=c1\c(O)c(O)\c1=N/c1ccc(C#N)cc1)C1CCCCC1
3,0.056,C[C@@H](/N=c1\c(O)c(O)\c1=N/c1ccc(C#N)cc1)c1ccccc1
4,> 30,C[C@H](/N=c1\c(O)c(O)\c1=N/c1ccc(C#N)cc1)c1ccccc1
5,> 30,CC[C@H](/N=c1\c(O)c(O)\c1=N/c1ccc(C#N)cc1)c1ccccc1
6,> 30,C[C@H](/N=c1\c(O)c(O)\c1=N/c1ccc(C#N)cc1)C1CCCCC1
7,1.08,Cc1cc(C#N)ccc1/N=c1\c(O)c(O)\c1=N/[C@H](C)C(C)(C)C
8,4.78,C[C@@H](/N=c1\c(O)c(O)\c1=N/c1ccc(C#N)cc1C(=O)c1ccccc1)C(C)(C)C
9,0.67,C[C@@H](/N=c1\c(O)c(O)\c1=N/c1ccc(C#N)c2c1CCCC2)C(C)(C)C
10,0.29,COc1cc(C#N)ccc1/N=c1\c(O)c(O)\c1=N/[C@H](C)C(C)(C)C
11,2.56,COc1ncccc1/N=c1\c(O)c(O)\c1=N/C(C)(C)C
12,11.7,CC(/N=c1\c(O)c(O)\c1=N/c1cncc(Br)c1)C(C)(C)C (stereo not given)
13,0.075,C[C@@H](/N=c1\c(O)c(O)\c1=N/c1ccc(C#N)cc1Br)C(C)(C)C
14,> 30,Cc1ccc(C(C)/N=c2\c(O)c(O)\c2=N/c2ccc(C#N)cc2)cc1 (stereo not given)
15,1.26,CC(/N=c1\c(O)c(O)\c1=N/c1ccc(Br)cc1)C(C)(C)C (stereo not given)
16,0.56,CC(C)(C)/N=c1\c(O)c(O)\c1=N/c1ccc(C#N)cc1
17,> 30,CC(/N=c1\c(O)c(O)\c1=N/c1cccnc1O)C(C)(C)C (stereo not given)
18,3.05,CC(/N=c1\c(O)c(O)\c1=N/c1cccc(C#N)c1)C(C)(C)C (stereo not given)
19,> 30,C/N=c1\c(O)c(O)\c1=N/c1ccc(C#N)cc1
20,> 30,CC(C)(C)C/N=c1\c(O)c(O)\c1=N/c1ccc(C#N)cc1
21,3.34,CCC(CC)/N=c1\c(O)c(O)\c1=N/c1ccc(C#N)cc1
22,11.5,N#Cc1ccc(Nc2c(NC3CCCC3)c(=O)c2=O)cc1
23,0.63,"CC(N/C(=N\C#N)Nc1ccncc1)C(C)(C)C (single isomer, unassigned; (+)) [PINACIDIL ANHYDROUS]"
24,0.93,C[C@](O)(C(=O)Nc1ccc(C(=O)c2ccccc2)cc1)C(F)(F)F [ZD-6169]

# Tested on: not listed separately
# Experiment: Selectivity ratio of MAP ED20/bladder ED50
# Type: functional
# Conditions: not given
# Outline: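 Ratio of the oral ED20 for a 20% MAP drop in normotensive rats to the oral ED50 for a 50% reduction in spontaneous bladder contraction frequency in the urethral-obstructed rat instability model.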
row,SMILES,Ratio
1,CCc1cc(C#N)ccc1Nc1c(N[C@H](C)C(C)(C)C)c(=O)c1=O,17.7
2,CC1(C)Oc2ccc(OC(F)(F)F)cc2[C@@H](N2Cc3ccccc3C2=O)[C@@H]1O,0.7
3,C[C@](O)(C(=O)Nc1ccc(C(=O)c2ccccc2)cc1)C(F)(F)F [ZD-6169],2.9

# Tested on: Rattus norvegicus
# Experiment: Effective dose in vivo for reduction in the frequency of spontaneous bladder contractions in the rat oral administration
# Type: functional
# Conditions: not given
row,SMILES,ED50 [mg/kg]
1,CCc1cc(C#N)ccc1Nc1c(N[C@H](C)C(C)(C)C)c(=O)c1=O,0.13
2,CC1(C)Oc2ccc(OC(F)(F)F)cc2[C@@H](N2Cc3ccccc3C2=O)[C@@H]1O,0.3
3,C[C@](O)(C(=O)Nc1ccc(C(=O)c2ccccc2)cc1)C(F)(F)F [ZD-6169],2.4
